Experimental data as given in BindingDB's records for doi:10.1021/jm100027p (Emory University, 2010).

Experiments:
[1] = molecular target: Glutamate receptor ionotropic, NMDA 1/2C (Rattus norvegicus, UniProt Q00961+P35439); assay: Antagonist activity at rat recombinant NR1-NR2C receptor expressed in Xenopus oocytes at holding potential of -40mV by two-electrode voltage-clamp electrophysiology
Procedure, shortened: (§1)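 Oocytes expressing rat NR1-1a with NR2A, NR2B, NR2C or NR2D, clamped at −40 mV in Ba2+/HEPES recording solution pH 7.4, 23°C. Current evoked by 100 μM glutamate plus 30 μM glycine. Final DMSO 0.05-0.5%, 5-7 inhibitor concentrations, ≥4 oocytes each. IC50 from Hill fit of normalized mean composite data. […] Some NR2A oocytes given BAPTA-AM or K-BAPTA.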

[2] = molecular target: Glutamate receptor ionotropic, NMDA 1/2B (Rattus norvegicus, UniProt Q00960+P35439); assay: Antagonist activity at rat recombinant NR1-NR2B receptor expressed in Xenopus oocytes at holding potential of -40mV by two-electrode voltage-clamp electrophysiology
Sequence of Glutamate receptor ionotropic, NMDA 1/2B (Q00960 whole entry, other chains not shown): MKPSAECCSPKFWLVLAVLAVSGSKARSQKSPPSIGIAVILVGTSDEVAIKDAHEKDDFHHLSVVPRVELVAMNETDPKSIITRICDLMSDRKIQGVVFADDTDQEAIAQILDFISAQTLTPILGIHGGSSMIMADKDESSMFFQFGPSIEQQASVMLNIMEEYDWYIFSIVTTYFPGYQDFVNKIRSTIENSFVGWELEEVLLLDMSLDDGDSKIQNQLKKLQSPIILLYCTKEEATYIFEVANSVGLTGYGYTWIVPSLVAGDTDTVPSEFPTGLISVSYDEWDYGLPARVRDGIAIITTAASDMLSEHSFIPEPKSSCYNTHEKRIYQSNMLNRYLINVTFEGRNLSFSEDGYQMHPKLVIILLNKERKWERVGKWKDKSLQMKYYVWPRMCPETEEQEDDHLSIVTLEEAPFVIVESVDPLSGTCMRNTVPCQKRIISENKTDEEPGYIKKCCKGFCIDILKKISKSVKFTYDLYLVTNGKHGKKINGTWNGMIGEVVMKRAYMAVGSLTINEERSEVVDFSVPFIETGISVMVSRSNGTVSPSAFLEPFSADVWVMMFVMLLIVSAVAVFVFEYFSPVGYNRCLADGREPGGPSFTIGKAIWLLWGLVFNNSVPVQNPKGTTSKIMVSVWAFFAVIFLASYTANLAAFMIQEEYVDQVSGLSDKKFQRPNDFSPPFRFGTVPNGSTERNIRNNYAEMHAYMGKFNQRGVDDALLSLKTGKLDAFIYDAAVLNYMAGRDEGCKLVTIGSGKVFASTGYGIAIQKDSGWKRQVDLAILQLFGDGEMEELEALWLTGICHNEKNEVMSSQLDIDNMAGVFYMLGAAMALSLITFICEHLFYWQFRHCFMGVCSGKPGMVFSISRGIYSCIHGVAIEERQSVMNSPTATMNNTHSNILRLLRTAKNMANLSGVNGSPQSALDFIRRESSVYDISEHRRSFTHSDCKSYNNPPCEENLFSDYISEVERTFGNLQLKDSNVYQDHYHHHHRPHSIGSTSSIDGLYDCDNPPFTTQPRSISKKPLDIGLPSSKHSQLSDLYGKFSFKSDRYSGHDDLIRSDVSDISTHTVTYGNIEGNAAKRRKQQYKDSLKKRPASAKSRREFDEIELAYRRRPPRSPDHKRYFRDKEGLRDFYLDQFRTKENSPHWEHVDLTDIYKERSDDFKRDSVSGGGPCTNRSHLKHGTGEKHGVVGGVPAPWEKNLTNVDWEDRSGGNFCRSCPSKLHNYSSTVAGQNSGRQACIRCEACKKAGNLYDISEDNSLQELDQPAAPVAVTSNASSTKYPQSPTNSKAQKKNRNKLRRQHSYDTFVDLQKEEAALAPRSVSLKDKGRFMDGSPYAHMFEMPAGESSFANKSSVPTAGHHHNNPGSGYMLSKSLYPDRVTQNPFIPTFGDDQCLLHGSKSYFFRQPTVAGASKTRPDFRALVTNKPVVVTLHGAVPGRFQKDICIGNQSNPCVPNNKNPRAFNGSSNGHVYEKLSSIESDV
Procedure, shortened: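 Oocytes expressed rat NR1-1a/NR2B and were held at −40 mV, 23°C, pH 7.4 HEPES-buffered saline. Currents were activated by 100 μM glutamate plus 30 μM glycine. 5-7 inhibitor concentrations were tested, ≥4 oocytes each, normalized to control. IC50 came from Hill fits, minimum fixed at 0 unless indicated. Responses >75% of control at 100 μM were reported as >300 μM.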

[3] = molecular target: Glutamate receptor ionotropic, NMDA 1/2A (Rattus norvegicus, UniProt Q00959+P35439); assay: Antagonist activity at rat recombinant NR1-NR2A receptor expressed in Xenopus oocytes at holding potential of -40mV by two-electrode voltage-clamp electrophysiology; procedure, shortened: as §1
Sequence of Glutamate receptor ionotropic, NMDA 1/2A (Q00959 whole entry, other chains not shown): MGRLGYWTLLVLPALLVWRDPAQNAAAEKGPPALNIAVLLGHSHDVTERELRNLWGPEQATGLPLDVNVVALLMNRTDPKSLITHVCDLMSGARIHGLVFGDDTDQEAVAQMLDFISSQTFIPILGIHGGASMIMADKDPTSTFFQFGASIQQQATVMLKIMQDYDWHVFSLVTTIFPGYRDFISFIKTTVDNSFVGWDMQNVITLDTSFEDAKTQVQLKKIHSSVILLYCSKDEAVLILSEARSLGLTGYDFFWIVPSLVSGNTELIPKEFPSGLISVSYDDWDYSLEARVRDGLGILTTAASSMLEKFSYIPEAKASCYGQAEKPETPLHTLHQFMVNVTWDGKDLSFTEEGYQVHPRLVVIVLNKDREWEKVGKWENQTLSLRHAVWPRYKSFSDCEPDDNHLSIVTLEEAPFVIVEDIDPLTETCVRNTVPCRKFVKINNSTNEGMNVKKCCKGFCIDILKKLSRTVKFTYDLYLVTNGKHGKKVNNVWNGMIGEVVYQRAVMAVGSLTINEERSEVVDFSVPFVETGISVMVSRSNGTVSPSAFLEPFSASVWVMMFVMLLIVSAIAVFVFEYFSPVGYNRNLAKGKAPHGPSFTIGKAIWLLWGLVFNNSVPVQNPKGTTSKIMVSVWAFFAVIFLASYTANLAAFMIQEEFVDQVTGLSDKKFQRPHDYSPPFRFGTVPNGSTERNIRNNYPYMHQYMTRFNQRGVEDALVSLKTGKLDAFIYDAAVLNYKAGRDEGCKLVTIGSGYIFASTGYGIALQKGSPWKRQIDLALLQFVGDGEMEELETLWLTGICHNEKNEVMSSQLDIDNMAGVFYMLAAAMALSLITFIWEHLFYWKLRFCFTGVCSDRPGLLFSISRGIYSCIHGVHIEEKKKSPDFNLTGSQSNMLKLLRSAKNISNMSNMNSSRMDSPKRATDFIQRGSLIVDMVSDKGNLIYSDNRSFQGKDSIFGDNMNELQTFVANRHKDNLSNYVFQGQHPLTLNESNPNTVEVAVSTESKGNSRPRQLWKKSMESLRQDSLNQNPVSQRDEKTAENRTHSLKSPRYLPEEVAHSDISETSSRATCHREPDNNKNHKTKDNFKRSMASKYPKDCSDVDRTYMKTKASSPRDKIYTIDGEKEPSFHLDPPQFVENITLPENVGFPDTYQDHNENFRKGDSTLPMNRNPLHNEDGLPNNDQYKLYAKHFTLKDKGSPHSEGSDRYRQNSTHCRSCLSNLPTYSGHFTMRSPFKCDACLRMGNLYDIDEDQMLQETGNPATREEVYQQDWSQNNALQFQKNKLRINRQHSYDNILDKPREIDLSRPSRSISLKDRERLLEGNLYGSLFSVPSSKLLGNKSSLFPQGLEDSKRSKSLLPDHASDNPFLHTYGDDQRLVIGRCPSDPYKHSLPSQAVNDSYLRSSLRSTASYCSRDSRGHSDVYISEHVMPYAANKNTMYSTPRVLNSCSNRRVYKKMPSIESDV

Glutamate receptor 1 = Glutamate receptor 1 (Rattus norvegicus, UniProt P19490); assay: Antagonist activity at rat recombinant GLuR1 expressed in Xenopus oocytes assessed as inhibition of glutamate-induced current by two-electrode voltage-clamp electrophysiology
Sequence of Glutamate receptor 1 (P19490 whole entry, the tested form may be a part): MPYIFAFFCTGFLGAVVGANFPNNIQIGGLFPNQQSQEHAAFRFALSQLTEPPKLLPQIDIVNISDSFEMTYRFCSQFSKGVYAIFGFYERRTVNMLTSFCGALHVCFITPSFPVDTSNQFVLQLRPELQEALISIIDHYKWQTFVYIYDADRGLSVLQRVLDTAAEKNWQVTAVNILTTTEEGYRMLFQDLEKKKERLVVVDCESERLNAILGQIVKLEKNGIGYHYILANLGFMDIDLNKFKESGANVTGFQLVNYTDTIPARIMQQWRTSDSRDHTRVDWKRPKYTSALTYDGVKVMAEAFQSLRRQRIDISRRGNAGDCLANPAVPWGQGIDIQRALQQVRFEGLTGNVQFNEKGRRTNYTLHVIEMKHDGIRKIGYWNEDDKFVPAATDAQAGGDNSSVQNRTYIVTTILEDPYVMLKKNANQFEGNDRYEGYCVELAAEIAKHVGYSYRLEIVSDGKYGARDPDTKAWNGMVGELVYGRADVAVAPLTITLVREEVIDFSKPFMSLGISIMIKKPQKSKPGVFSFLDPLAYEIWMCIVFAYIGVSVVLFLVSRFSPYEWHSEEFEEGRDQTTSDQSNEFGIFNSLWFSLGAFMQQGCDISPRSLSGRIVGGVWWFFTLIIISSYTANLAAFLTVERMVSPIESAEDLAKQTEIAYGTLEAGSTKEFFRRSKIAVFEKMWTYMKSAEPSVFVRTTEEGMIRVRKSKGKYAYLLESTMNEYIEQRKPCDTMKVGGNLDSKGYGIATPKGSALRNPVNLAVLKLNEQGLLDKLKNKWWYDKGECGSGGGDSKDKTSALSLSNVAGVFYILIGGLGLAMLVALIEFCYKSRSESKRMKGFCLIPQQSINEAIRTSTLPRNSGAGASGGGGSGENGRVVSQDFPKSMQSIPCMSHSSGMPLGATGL
Procedure, shortened: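 Two-electrode voltage clamp at −40 mV on Xenopus oocytes expressing rat GluR1, perfused with 90 NaCl, 1.0 KCl, 0.5 BaCl2, 0.005 EDTA, 10 HEPES (mM), pH 7.4, 23°C; activated by 100 μM glutamate. From 20 mM DMSO stocks, 5-7 concentrations, ≥4 oocytes each. Hill fit to mean composite curves normalized to control, minimum usually fixed at 0. Response >75% at 100 μM reported as >300 μM.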

Sequence of Glutamate receptor ionotropic, NMDA 1/2C (Q00961 whole entry, other chains not shown): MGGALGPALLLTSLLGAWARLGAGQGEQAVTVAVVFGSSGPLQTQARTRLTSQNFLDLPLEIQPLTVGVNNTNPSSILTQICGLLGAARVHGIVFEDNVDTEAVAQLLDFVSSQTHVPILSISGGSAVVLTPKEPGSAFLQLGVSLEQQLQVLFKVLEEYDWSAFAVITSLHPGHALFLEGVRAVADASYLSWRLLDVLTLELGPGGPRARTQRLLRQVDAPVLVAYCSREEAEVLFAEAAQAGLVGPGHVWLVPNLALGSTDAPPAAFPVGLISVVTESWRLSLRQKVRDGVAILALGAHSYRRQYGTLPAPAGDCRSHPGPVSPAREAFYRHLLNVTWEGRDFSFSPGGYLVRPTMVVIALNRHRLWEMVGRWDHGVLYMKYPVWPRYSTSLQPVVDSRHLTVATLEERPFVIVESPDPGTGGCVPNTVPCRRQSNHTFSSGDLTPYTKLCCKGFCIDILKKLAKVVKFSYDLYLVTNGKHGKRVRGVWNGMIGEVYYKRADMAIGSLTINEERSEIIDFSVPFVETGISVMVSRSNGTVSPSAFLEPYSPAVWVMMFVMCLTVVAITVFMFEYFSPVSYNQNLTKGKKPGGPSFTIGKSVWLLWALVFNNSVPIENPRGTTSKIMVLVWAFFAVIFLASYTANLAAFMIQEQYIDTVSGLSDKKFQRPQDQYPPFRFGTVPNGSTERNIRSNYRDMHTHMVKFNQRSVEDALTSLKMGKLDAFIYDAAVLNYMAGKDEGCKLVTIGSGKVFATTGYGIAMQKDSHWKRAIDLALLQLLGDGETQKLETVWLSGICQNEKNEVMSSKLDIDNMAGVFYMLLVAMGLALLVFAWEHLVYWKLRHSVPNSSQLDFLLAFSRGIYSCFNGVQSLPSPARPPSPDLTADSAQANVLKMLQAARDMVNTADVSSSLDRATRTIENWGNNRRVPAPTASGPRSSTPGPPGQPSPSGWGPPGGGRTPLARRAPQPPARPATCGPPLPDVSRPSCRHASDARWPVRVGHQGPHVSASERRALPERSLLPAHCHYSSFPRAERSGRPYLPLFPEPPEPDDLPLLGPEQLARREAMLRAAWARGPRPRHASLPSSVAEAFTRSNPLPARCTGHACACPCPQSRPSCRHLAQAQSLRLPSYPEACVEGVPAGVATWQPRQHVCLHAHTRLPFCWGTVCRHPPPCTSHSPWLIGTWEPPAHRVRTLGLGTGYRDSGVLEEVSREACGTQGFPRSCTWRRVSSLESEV

IC50 [1]: 2 µM | IC50 [2]: 13 µM | IC50 [3]: 16 µM | IC50 (Glutamate receptor 1): 7 µM
SMILES: O=C(O)c1ccc(-n2c(/C=C/c3cccc([N+](=O)[O-])c3)nc3ccc(Cl)cc3c2=O)cc1 [(E)-4-(6-Chloro-2-(3-nitrostyryl)-4-oxoquinazolin-3(4H)-yl)-benzoic Acid]
